Assay results from ChEMBL document CHEMBL1795252, “New class azaphilone produced by a marine fish-derived Chaetomium globosum. The stereochemistry and biological activities” (Bioorg Med Chem, 2011).
pIC50: −log10 of the molar value.

Experiments:
Format in all cases: functional, cell-based
HL-60 = experiment: Cytotoxicity against human HL60 cells after 72 hrs by MTT assay; conditions: HL-60, 72 h
Summary of the method: (§1)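 Cells grown in Eagle's MEM with 10% fetal calf serum at 37 °C, 5% CO2. Test material dissolved in DMSO (10 mM stock), diluted in medium to 200, 20 and 2 µM working solutions, combined with cell suspension (1 × 10^5 cells/ml). Incubated 72 h at 37 °C, MTT labeling, formazan dissolved in 20% SDS/0.1 N HCl, absorbance 540 nm. Growth as % of untreated control; triplicate assays; IC50 from semilog plots of averaged data.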

L1210 = experiment: Cytotoxicity against mouse L1210 cells after 72 hrs by MTT assay; conditions: L1210, 72 h; summary of the method: as §1
KB = experiment: Cytotoxicity against human KB cells after 72 hrs by MTT assay; summary of the method: as §1
P388 = experiment: Cytotoxicity against mouse P388 cells after 72 hrs by MTT assay; conditions: P388, 72 h; summary of the method: as §1

| Structure (SMILES) | pIC50 (HL-60) | pIC50 (L1210) | pIC50 (KB) | pIC50 (P388) |
| --- | --- | --- | --- | --- |
| C/C=C(\C)C(=O)C[C@H]1C2=COC(/C=C/[C@H](C)[C@@H](C)O)=CC2=C(Cl)C(=O)[C@@]1(C)O | 6.00 | 5.80 | 5.92 |  |
| C/C=C(\C)C(=O)C[C@H]1C2=COC(/C=C/[C@@H](C)[C@@H](C)O)=CC2=C(Cl)C(=O)[C@@]1(C)O [CHAETOMUGILIN I] | 5.96 | 5.72 | 5.64 | 5.96 |
| C/C=C(\Cl)C(=O)[C@@](C)(O)[C@H]1CC(=O)C(C)=C2C=C(/C=C/[C@@H](C)[C@@H](C)O)OC=C21 [CHAETOMUGILIN P] | 5.92 | 5.82 | 5.74 | 6.15 |
| C[C@H](O)[C@@H](C)/C=C/C1=CC2=C(Cl)C(=O)[C@](C)(O)[C@@H](O)[C@@H]2CO1 [CHAETOMUGILIN R] | 4.29 | 4.17 | 4.17 | 4.49 |
| O=c1[nH]cc(F)c(=O)[nH]1 [FLUOROURACIL] | 5.57 | 5.96 | 5.11 | 5.77 |
